# The entries come from a sample that favours hits as a whole.
# KCC2 mod: modulators of human KCC2 chloride dependent transport; Q9H2X9; KCC2 cells, thallium flux FluoZin-2 fluorescence; B-score of Tl+ flux slope (higher = more flux/activation; lower = inhibition) at 10 µM; 190,000 compounds, 2.2% hits;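 active = thallium flux slope and its plate-corrected score both differing from the plate sample mean at a set confidence after two filtering rounds, in either direction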;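 also: slope of fluorescence scaled to starting intensity during 10 to 20 s after thallium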
# Target sequence (Q9H2X9 whole entry, looked up): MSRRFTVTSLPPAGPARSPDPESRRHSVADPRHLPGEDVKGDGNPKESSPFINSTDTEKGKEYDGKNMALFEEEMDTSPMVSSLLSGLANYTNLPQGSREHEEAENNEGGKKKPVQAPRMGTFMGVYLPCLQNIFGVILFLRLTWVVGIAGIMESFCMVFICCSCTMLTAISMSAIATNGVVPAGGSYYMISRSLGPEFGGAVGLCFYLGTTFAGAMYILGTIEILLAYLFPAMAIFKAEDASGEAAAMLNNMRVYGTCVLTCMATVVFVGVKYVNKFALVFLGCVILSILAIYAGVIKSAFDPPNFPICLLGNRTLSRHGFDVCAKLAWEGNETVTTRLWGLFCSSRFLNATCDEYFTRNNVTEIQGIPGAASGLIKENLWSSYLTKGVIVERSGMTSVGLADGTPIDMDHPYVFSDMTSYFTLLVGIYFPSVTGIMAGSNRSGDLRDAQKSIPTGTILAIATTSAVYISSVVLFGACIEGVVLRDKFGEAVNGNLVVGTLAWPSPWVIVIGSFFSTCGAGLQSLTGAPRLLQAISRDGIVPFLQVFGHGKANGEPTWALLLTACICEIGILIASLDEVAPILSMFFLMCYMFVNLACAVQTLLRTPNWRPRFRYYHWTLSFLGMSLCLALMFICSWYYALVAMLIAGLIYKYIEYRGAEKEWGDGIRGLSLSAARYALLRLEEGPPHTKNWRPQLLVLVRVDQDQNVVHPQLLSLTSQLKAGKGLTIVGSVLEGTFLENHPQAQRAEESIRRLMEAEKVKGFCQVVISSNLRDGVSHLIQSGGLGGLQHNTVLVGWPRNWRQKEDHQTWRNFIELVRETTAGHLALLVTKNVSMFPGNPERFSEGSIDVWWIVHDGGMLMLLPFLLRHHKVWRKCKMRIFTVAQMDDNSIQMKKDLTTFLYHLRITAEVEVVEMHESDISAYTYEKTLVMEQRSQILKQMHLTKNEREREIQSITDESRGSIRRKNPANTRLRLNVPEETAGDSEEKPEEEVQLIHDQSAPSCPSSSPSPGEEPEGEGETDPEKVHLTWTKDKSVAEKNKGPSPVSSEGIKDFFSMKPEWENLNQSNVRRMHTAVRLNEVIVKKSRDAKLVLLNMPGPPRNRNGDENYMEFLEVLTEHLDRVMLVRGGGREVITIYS
# Dynein cargo inh: dynein cargo transport inhibition | 220,000 compounds, 0.47% hits | z-score, hits read low | 3617.4 mouse cells, GR-EGFP nuclear translocation imaging; test concentration mostly 20 µM; stimulated with dexamethasone, 1 µM; stronger effect = lower value;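 active = plate z-score of nuclear minus cytoplasmic receptor signal below a set negative limit, without overly bright fluorescence or cell loss, cut at about -3.5 in these data, passing the limit was not always enough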;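 also: z-score of nuclear minus cytoplasmic ring GR-EGFP intensity difference per well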
#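 Buffer or medium: tet-free, stripped-serum medium; Also added: dexamethasone, 1.0 µM final; Technique: high-content fluorescence imaging after fixation; Times: 48 h induction, 1 h compound, 30 min dex at 37 °C; Read-out: per-cell GR-EGFP intensity, nucleus versus surrounding cytoplasmic ring, well-averaged.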
# V-ATPase pH: regulators of yeast V-ATPase proton transport. 350,000 compounds, 0.37% hits. response, % at 10 µM. S. cerevisiae, pHLuorin cytosolic pH fluorescence; in the data active = response mostly above about 7.3%, no sharp cut-off; inactive = mostly below about 5.4%; also: actives read high
# ABCB6 inh 2: human ABCB6 transporter inhibition; K562-ABCB6 porphyrin accumulation, flow cytometry, 1 h; stronger effect = lower value; fluorescence ratio to DMSO, % at 10 µM; 360,000 compounds, 0.19% hits; AID 602162;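 active = fluorescence ratio to DMSO below 75%, the collection mean minus 3 SD; inconclusive = too few cells collected in the well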;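 also: signal is porphyrin accumulated inside mitochondria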
# pCIP destab: p/CIP protein destabilization. F442A p/CIP-EGFP cells, EGFP fluorescence, 16 h. decrease of EGFP signal, % at 10 µM. 290,000 compounds, 0.01% hits. AID 1984;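 active = EGFP signal decrease of at least 30% at 10 µM or well 3 SD below plate mean, unless failing retest; inactive = the rest, including hits failing retest or dose response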
# KCC2 sec1: confirmation of human KCC2 transport modulators | shares compounds with KCC2 mod | AID 1713 | 3,700 compounds, 15% hits | HEK293-KCC2, thallium flux, FluoZin2 fluorescence; stronger effect = higher value | normalised thallium flux (F/F0 slope) at 10 µM;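 active = thallium flux slope above the same plate's solvent-only control mean plus 3 SD; inconclusive = the two replicate wells disagree; inactive = no significant difference from solvent-only control wells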
# KCC2 bumet counter: thallium flux persisting under bumetanide in KCC2 cells, counter-screen secondary assay | shares compounds with KCC2 mod | HEK293-KCC2 + bumetanide/ouabain, thallium flux FluoZin2; stronger effect = higher value | normalized thallium flux at 10 µM | 3,700 compounds, 49% hits;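 active = thallium entry rate above the same plate's blocked-transporter control wells by more than 3 SD; inconclusive = the two repeat wells disagree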;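 also: raw slope of fluorescence over initial fluorescence between 10 and 20 s after thallium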
# KCC2 secondary2: KCC2 (human) modulation, second secondary assay; HEK293-KCC2, thallium flux FluoZin2 fluorescence; actives lie on both sides; F/F0 rise rate, 10–20 s post-thallium; shares compounds with KCC2 mod; 3,700 compounds, 23% hits; normalized thallium flux at 10 µM;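 active = thallium flux slope more than 3 SD above or below the plate's solvent-only control mean, mostly below; inconclusive = the two repeat wells disagreed; inactive = no significant shift from solvent-only controls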
# HEK293 Tl flux: counter-screen for KCC2 modulators: effect in parental HEK293 cells; shares compounds with KCC2 mod; thallium flux FluoZin2, ouabain; baseline-ratio fluorescence slope, 10–20 s after thallium; 3,700 compounds, 46% hits; thallium flux rate (normalised fluorescence) at 10 µM;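 active = thallium flux rate significantly above the same plate's solvent-only control wells, beyond their mean plus 3 SD; inconclusive = the two replicate wells gave conflicting results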
# KCC2 retest ouab: modulates human KCC2 on retest with ouabain; shares compounds with KCC2 mod; HEK293-KCC2, thallium flux FluoZin2 fluorescence; bidirectional: low = inhibitor, high = activator; raw Tl+ flux slope (below DMSO = inhibition, above = activation) at 10 µM; 3,700 compounds, 48% hits; AID 1717;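 active = thallium flux slope beyond 3 SD from same-plate DMSO control mean in most replicates, usually higher, sometimes lower; inconclusive = repeat tests gave conflicting results; inactive = no significant difference from controls in most replicates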;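 also: slope of initial-normalized fluorescence between seconds 10 and 20 after thallium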
# HEK293 Tl flux2: counter-screen for KCC2 modulators: effect in parental HEK293 cells; thallium flux slope at 10 µM; thallium flux FluoZin-2 fluorescence slope; AID 1718; shares compounds with KCC2 mod; 3,700 compounds, 33% hits;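 active = thallium flux slope above the same plate's solvent-control mean plus 3 SD in both duplicate wells; inconclusive = duplicate wells that disagreed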;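 also: run without ouabain in cells lacking the KCC2 cotransporter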
# Hits are given with their value; 0 = inactive; ? = inconclusive; - = no result shown.
SMILES,KCC2 mod,Dynein cargo inh,V-ATPase pH,ABCB6 inh 2,pCIP destab,KCC2 sec1,KCC2 bumet counter,KCC2 secondary2,HEK293 Tl flux,KCC2 retest ouab,HEK293 Tl flux2
CCOC(=O)c1c(NC(=O)CC2SC(N)=NC2=O)sc2c1CCCC2 (stereo not given),-3.8,0,0,0,0,0,0,0,?,0,0
Cc1ccc(S(=O)(=O)N2CCN(CC(=O)Nc3ccc4c(c3)CCC4)CC2)cc1C,0,0,0,0,0,-,-,-,-,-,-
O=C(Cc1ccc(Cl)cc1)NNC(=S)NC(=O)c1cccs1,29,0,0,0,0,0,0.045,0.037,0.034,0.037,0.027
N=C1SCC(=O)N1c1ncc(Cc2ccccc2Cl)s1,10.7,0,0,0,0,0,0.0195,0,0.0137,?,0
O=c1c2cc3c(cc2[nH]c(=S)n1C1CCN(Cc2ccccc2)CC1)OCO3,18,0,0,0,0,0.011,0.061,0,0.017,0.044,0.011
Cc1ccc(Nc2nc3ccccc3c(=O)s2)cc1,14.2,0,0,0,0,0.011,0.0308,0,0.0132,0.0338,0.0112
Cc1cccc(C)c1NC(=O)CSc1nnc(Cn2nnc(-c3ccccc3)n2)n1-c1ccccc1,-5.31,0,0,0,0,0,0,0,0,0,0
CC(C)(C)C(=O)NC(=S)N1CCOCC1,0,0,0,0,0,-,-,-,-,-,-
O=C(c1ccc(F)cc1)N1CCN(c2ccc([N+](=O)[O-])cc2-n2cccc2)CC1,-3.7,0,0,0,0,0,0,0,0,0,0
Cn1c(C(=O)OC(C(=O)NC2CCCC2)c2ccncc2)cc2sccc21 (stereo not given),-5.18,0,0,0,0,0,?,0.025,0,?,0
COc1ccccc1/C=C/C=N/n1c(-c2cc(C)[nH]n2)n[nH]c1=S,0,0,0,0,0,-,-,-,-,-,-
O=C(Nc1nc2c(Br)cc(Br)cc2c(=O)s1)c1ccco1,17,0,0,0,0,0.0268,0.03,0,0.0397,0.032,0.0132
CN(Cc1cc(Cl)cc(Cl)c1)[C@H]1C[C@H]2c3[nH]c4ccccc4c3CCN2C(=O)[C@H]1CO,-,-,0,0,-,-,-,-,-,-,-
Fc1ccc(N=C2NN=C(c3cc(F)ccc3F)CS2)cc1,0,0,0,0,0,-,-,-,-,-,-
O=[N+]([O-])c1ccccc1Sc1nccn1Cc1ccccc1,-4.2,0,0,0,0,0,0,0,?,0.013,0
CC(C)C(=O)Nc1ncc(Cc2ccccc2Cl)s1,0,0,0,0,0,-,-,-,-,-,-
N#Cc1c(NC(=O)c2ccccc2Cl)n(Cc2ccccc2)c2nc3ccccc3nc12,-4.6,0,0,0,0,0,0,0,0.0051,0.014,0
Cc1ccc2[nH]c(O)c(N=NC(N)=S)c2c1,0,0,0,0,0,-,-,-,-,-,-
C/C(=N\NC(=S)NC1CCCCC1)c1cccs1,57,0,0,0,0,0,0.053,0.043,0.027,0.048,0.029
S=c1[nH]nc(C2(c3ccccc3)CCCC2)o1,-3.1,0,0,0,0,0,0,0.023,0,0.018,0
Cn1c(NCc2cccnc2)nc2cc(-c3ccc(C(=O)N4CCOCC4)cc3)sc2c1=O,-,-,-,0,-,-,-,-,-,-,-
O=c1sc(Nc2ccccc2)nc2ccccc12,-,0,0,0,0,-,-,-,-,-,-
Cc1ccccc1OCc1nnc(SCC(=O)NCc2ccccc2)n1C,0,0,0,0,0,-,-,-,-,-,-
Brc1cccc(-c2cnc3n2CCCCC3)c1,-,0,0,0,0,0,0,0,0,0,0
Cc1cc(Cl)cc(Cl)c1OCCOc1cccc2cccnc12,-7,0,0,0,0,0,0,0,0,0,0
SMILES,KCC2 mod,Dynein cargo inh,V-ATPase pH,ABCB6 inh 2,pCIP destab,KCC2 sec1,KCC2 bumet counter,KCC2 secondary2,HEK293 Tl flux,KCC2 retest ouab,HEK293 Tl flux2
COc1ccc(-c2cc(CNC(=O)CN(C)Cc3ccccc3)on2)cc1,-,0,0,0,0,0,0,0.024,0,0.013,0
CC(C)n1nnnc1-c1cc(Cl)cc(Cl)c1,3.4,0,0,0,0,0,0,0,0,0,0
CCOc1ncccc1C(=O)OCCN1C(=O)c2ccccc2C1=O,5.8,0,0,0,0,0,0,0,0,0,0
N#CC1=C(N)NC(SCc2ccc(F)cc2)=C(C#N)C12CCCCC2,0,0,0,0,0,0,0,0.024,?,?,0
CC1=NN(C(N)=S)C(=O)C1N=Nc1ccccc1C(=O)O (stereo not given),-,-,0,0,0,-,-,-,-,-,-
CN1CCN(CC(=O)Nc2nc(-c3ccccc3)cs2)CC1,-,0,0,0,0,0,0.0087,0,0,0,0
CCc1ccccc1NC(=S)N=Nc1c(O)n(C)c2ccc(S(=O)(=O)N3CCOCC3)cc12,11.1,0,0,0,0,0.0136,0.086,0,0.0311,0.0576,0.0118
Cc1cc2nc(NC(=O)C3(C)CCN(C)C3)[nH]c2cc1C (stereo not given),-,-,-,0,-,-,-,-,-,-,-
Cc1c(O)ccc(C(=O)CN2CCN(Cc3ccccc3)CC2)c1O,-,-,0,0,0,-,-,-,-,-,-
O=C(N/N=C/c1ccccn1)c1sc2ccccc2c1Cl,153,0,0,0,0,0.00907,0.11,0.0541,0.102,0.089,0.0816
COc1cc(OC)cc(C(=O)NC(=S)NCc2ccco2)c1,-,0,0,0,0,-,-,-,-,-,-
C/C(=N\NC(=S)NC1CCCCC1)c1c(F)cccc1F,22,0,0,0,0,0.014,0.066,0,0.021,0.046,0.011

# Screening results: PubChem BioAssay, several laboratories
